# According to ChEMBL document CHEMBL2163270, “Design and in vitro activities of N-alkyl-N-[(8-R-2,2-dimethyl-2H-chromen-6-yl)methyl]heteroarylsulfonamides, novel, small-molecule hypoxia inducible factor-1 pathway inhibitors and anticancer agents” (J Med Chem, 2012):
# The source made the active and inactive calls. The calls are words filed in the database; no cut-off is given here.
# What was measured:
# [1] = target: Histone acetyltransferase p300 (Homo sapiens) (UniProt Q09472); experiment: Inhibition of P300 CH1 domain-mediated HIF1 transcriptional activity in human LN229-V6R cells assessed as reduction in luciferase activity incubated for 1 hr under normoxia followed by 24 hrs under hypoxia by reporter gene assay; format: cell-based
# Sequence of Histone acetyltransferase p300 (Homo sapiens) (Q09472 whole entry, the tested form may be a part): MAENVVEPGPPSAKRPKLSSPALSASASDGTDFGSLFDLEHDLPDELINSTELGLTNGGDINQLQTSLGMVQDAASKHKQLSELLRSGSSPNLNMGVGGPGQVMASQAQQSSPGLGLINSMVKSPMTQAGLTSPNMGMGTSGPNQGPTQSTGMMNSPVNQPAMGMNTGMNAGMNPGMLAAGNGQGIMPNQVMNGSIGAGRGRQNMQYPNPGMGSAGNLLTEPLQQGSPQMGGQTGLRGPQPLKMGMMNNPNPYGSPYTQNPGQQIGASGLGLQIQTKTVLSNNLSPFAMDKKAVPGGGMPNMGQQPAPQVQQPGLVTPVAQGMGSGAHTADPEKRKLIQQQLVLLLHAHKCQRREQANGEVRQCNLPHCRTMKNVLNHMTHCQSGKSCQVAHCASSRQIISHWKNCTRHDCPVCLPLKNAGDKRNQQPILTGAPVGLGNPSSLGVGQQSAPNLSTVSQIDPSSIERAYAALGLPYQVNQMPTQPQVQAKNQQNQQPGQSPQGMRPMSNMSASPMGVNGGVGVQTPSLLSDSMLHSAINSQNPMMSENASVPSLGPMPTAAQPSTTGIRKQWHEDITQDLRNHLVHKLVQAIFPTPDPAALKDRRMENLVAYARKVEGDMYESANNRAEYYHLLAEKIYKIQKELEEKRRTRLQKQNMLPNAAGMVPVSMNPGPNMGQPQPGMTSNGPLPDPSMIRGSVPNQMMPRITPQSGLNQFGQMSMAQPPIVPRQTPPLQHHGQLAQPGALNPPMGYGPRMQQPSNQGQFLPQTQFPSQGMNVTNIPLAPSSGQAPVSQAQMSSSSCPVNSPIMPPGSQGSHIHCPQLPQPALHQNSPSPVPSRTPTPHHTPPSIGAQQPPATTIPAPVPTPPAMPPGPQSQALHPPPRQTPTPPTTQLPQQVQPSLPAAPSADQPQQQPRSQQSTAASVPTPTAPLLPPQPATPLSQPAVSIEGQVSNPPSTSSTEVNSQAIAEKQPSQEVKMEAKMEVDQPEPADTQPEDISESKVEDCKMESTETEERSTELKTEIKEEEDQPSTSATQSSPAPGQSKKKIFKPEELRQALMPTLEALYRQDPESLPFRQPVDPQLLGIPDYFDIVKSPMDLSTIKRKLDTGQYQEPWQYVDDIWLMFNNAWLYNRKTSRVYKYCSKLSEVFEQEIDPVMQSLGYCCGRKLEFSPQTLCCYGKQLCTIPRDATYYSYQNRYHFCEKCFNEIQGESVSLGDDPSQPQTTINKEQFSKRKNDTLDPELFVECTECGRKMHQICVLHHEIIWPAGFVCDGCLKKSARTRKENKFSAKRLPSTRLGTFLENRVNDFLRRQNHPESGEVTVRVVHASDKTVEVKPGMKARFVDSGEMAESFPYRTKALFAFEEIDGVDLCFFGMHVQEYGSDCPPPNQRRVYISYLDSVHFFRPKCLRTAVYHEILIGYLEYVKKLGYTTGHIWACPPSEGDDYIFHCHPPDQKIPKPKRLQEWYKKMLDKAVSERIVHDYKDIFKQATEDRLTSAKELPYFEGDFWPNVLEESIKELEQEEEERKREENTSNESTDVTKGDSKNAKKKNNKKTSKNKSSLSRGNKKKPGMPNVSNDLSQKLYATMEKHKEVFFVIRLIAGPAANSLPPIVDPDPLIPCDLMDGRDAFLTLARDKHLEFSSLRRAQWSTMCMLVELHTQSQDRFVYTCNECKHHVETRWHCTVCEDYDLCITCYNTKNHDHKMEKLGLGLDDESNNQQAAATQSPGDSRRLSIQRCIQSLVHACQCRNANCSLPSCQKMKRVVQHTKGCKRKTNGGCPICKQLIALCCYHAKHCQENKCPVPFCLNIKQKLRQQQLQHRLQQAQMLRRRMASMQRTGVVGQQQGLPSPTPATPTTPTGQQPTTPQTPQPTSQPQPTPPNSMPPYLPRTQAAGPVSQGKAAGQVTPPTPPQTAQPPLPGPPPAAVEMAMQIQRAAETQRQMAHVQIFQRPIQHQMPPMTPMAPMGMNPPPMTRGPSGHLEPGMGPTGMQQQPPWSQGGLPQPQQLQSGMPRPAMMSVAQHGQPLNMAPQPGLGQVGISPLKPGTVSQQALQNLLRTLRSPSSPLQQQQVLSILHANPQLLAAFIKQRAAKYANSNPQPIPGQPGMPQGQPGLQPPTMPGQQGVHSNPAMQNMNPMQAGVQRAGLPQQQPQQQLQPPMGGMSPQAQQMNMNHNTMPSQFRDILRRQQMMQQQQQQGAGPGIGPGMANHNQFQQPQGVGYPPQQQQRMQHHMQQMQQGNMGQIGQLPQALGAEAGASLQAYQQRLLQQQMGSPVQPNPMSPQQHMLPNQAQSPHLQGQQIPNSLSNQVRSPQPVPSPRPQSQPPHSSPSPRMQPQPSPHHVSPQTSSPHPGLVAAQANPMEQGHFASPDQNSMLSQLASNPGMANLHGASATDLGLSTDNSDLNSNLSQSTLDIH
# How it was run: (§1)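 LN229-V6R cells carry a stably integrated hypoxia/HIF-inducible luciferase reporter. 3 × 10⁴ cells/well in DMEM with 10% serum, 24 h normoxia. Compound at 2.5, 5.0 or 10.0 μM in 1% DMSO, 1 h at 37 °C, then 24 h at 1% O2. Lysates mixed with luciferase substrate and read by luminometry, expressed as % of untreated control. Triplicates.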
# LN-229 = experiment: Inhibition of luciferase activity in human LN229-Lux cells at 2.5 to 10 uM incubated for 1 hr under normoxia followed by 24 hrs under hypoxia by reporter gene assay; format: functional, cell-based
# [2] = 1-Octanol-phosphate buffer distribution coefficient, log P of the compound at pH 7.4 by HPLC analysis; format: physicochemical
# How it was run: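 Eluent methanol:water:triethylamine 70:30:0.1 at 2 mL/min, UV 254/280 nm. Calibrated with aniline, benzene, toluene and chlorobenzene plus two shake-flask-measured reference sulfonamides.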
# [3] = target: Histone acetyltransferase p300 (Homo sapiens) (UniProt Q09472); experiment: Inhibition of P300 CH1 domain-mediated HIF1 transcriptional activity in human LN229-V6R cells assessed as remaining activity at 2.5 uM incubated for 1 hr under normoxia followed by 24 hrs under hypoxia by luciferase reporter gene assay; format: cell-based; how it was run: as §1
# Liver = experiment: Half life in mouse liver homogenate by HPLC analysis at pH 7.4; format: ADME, tissue-based; conditions: in vitro
# How it was run: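 Mouse liver homogenate in PBS pH 7.4 (1:2 w/v) incubated with 20 μM compound at 37 °C with shaking. Timed samples extracted with acetonitrile and analysed by C8 HPLC-PDA with 2 μM α-naphthoflavone internal standard, linear range 1-50 μM. Triplicates.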
# [4] = Drug metabolism in mouse plasma after 24 hrs by HPLC analysis; format: ADME, cell-free; conditions: read-out: Drug metabolism
# How it was run: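 Compound at 20 μM incubated in fresh mouse plasma at 37 °C with shaking for 24 h. Samples extracted with acetonitrile, dried and reconstituted. Quantified by C8 reverse-phase HPLC with photodiode-array detection, 2 μM α-naphthoflavone internal standard, standard curves 1-50 μM. Triplicates.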
# [5] = Cytotoxicity against human LN229 cells transfected with V6R incubated for 14 days under normoxic condition by clonogenecity assay; format: functional, cell-based; conditions: LN-229, 336 h
# [6] = Cytotoxicity against human LN229 cells transfected with V6R incubated for 1 hr under normoxic condition followed by 14 days under hypoxic condition by clonogenecity assay; format: functional, cell-based; conditions: LN-229
# [7] = Cytotoxicity against human HFF1 cells incubated for 14 days under normoxic condition by clonogenecity assay; format: cell-based; conditions: HFF-1, 336 h
# How it was run: (§2)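 Clonogenic assay in LN229 glioma or HFF-1 immortalized fibroblasts seeded at 200 or 1,000 cells/well and allowed to adhere 16 h under normoxia. Compound at 6.25-100 μM final, 1% DMSO. Plates held 1 h under normoxia, then 14 days at 21% or 1% O2. Colonies stained with 0.9% crystal violet and counted. IC50 from exponential/polynomial fit (R² ≥ 0.8).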
# [8] = Cytotoxicity against human HFF1 cells incubated for 1 hr under normoxic condition followed by 14 days under hypoxic condition by clonogenecity assay; format: cell-based; conditions: HFF-1; how it was run: as §2
# [9] = target: Histone acetyltransferase p300 (Homo sapiens) (UniProt Q09472); experiment: Inhibition of P300 CH1 domain-mediated HIFalpha protein expression in human LN229-V6R cells incubated for 1 hr under normoxia followed by 24 hrs under hypoxia by Western blot analysis; format: cell-based
# How it was run: (§3)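 LN229-V6R cells, 2 × 10⁵ per 35 mm dish, grown 24 h under normoxia. Compound at 3-100 μM in 1% DMSO, 1 h normoxia, then 24 h at 1% O2. Lysed in SDS loading buffer and resolved on a 4-12.5% gradient gel. Immunoblotted for HIF-1α (1:500) with β-actin (1:3,000), HRP secondaries, ECL detection. Repeated at least twice.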
# [10] = target: Histone acetyltransferase p300 (Homo sapiens) (UniProt Q09472); experiment: Inhibition of P300 CH1 domain-mediated HIF1 transcriptional activity in human LN229-V6R cells assessed as reduction in luciferase activity at 10 uM incubated for 1 hr under normoxia followed by 24 hrs under hypoxia by reporter gene assay; format: cell-based; how it was run: as §1
# [11] = 1-Octanol-phosphate buffer distribution coefficient, log P of the compound at pH 7.4 after 15 mins by shake flask method; format: physicochemical
# How it was run: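 Shake-flask partition per OECD 107: 1-octanol and 0.2 M phosphate buffer pH 7.4 mutually presaturated by 24 h stirring at room temperature. 1-2 mg compound dissolved in 2 mL buffer-saturated octanol plus 2 mL octanol-saturated buffer, run in duplicate. Aqueous layer quantified by HPLC at 254 nm against standard curves.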
# [12] = Cytotoxicity against human LN229 cells transfected with V6R incubated for 3 days under normoxic condition by SRB assay; format: functional, cell-based; conditions: LN-229, 72 h
# How it was run: (§4)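 SRB growth assay: LN229-V6R, 2 × 10³ cells/well, attached 24 h under normoxia. Dosed at 3-100 μM in 1% DMSO, 1 h normoxia, then normoxia or hypoxia for 3 days. Cold 10% TCA fixation, 0.04% SRB stain, dye solubilized in 10 mM Tris pH 10, OD 564 nm. Quadruplicate or sextuplicate wells, two independent experiments; IC50 by curve fit.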
# [13] = Cytotoxicity against human LN229 cells transfected with V6R incubated for 1 hr under normoxic condition followed by 3 days under hypoxic condition by SRB assay; format: functional, cell-based; conditions: LN-229; how it was run: as §4
# [14] = Aqueous solubility of the compound; format: physicochemical; conditions: aqueous medium
# How it was run: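 Saturated suspension (1–2 mg in 2 mL distilled water) sonicated 30 min at room temperature, centrifuged 1,500 g, 20 °C, 5 min, then filtered through 0.2 μm PTFE. Filtrate quantified by HPLC-UV at 254 nm against standard curves. Three independent experiments, values averaged.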
# [15] = target: Histone acetyltransferase p300 (Homo sapiens) (UniProt Q09472); experiment: Inhibition of P300 CH1 domain-mediated HIF1 transcriptional activity in human LN229-V6R cells assessed as reduction in luciferase activity at 2.5 to 10 uM incubated for 1 hr under normoxia followed by 24 hrs under hypoxia by reporter gene assay; format: cell-based
# How it was run: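 LN229-V6R cells carrying a stably integrated hypoxia/HIF-inducible luciferase reporter were seeded at 3 × 10⁴/well in DMEM with 10% serum and grown 24 h under normoxia. Compound was added at 2.5, 5.0 or 10.0 μM in 1% DMSO. Cells were held 1 h at 37 °C, then 24 h under hypoxia (1% O₂). Luciferase was read in lysates as percent of untreated control, in triplicate.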
# [16] = Aqueous solubility of the compound at pH 7.4 after 90 mins by laser nephelometric analysis; format: physicochemical; conditions: aqueous medium
# How it was run: (§5)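 DMSO stocks (30 mg/mL) serially diluted, then diluted into phosphate-buffered saline at pH 7.4, 5.0 or 3.0. Final drug concentrations were 1.5–300 μg/mL with 1% DMSO. Incubated 90 min at ambient temperature, and laser nephelometry located the onset of precipitation. An internal control was included.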
# [17] = Aqueous solubility of the compound at pH 5 after 90 mins by laser nephelometric analysis; format: physicochemical; conditions: aqueous medium; how it was run: as §5
# [18] = Aqueous solubility of the compound at pH 3 after 90 mins by laser nephelometric analysis; format: physicochemical; conditions: aqueous medium; how it was run: as §5
# [19] = target: Histone acetyltransferase p300 (Homo sapiens) (UniProt Q09472); experiment: Inhibition of P300 CH1 domain-mediated HIFalpha protein expression in human LN229-V6R cells at 3 to 50 uM incubated for 1 hr under normoxia followed by 24 hrs under hypoxia by Western blot analysis; format: cell-based; how it was run: as §3
# [20] = target: Histone acetyltransferase p300 (Homo sapiens) (UniProt Q09472); experiment: Inhibition of P300 CH1 domain-mediated HIFalpha protein expression in human LN229-V6R cells at 100 uM incubated for 1 hr under normoxia followed by 24 hrs under hypoxia by Western blot analysis; format: cell-based; how it was run: as §3
Compound,inhibition [1],inhibition (LN-229),logD [2],Activity [3],t1/2 (Liver),metabolised at 24 h [4],also measured
CC(C)CN(Cc1ccc2c(c1)C=CC(C)(C)O2)S(=O)(=O)c1ccncc1,Dose-dependent effect,inactive,3.6,63%,,,
CC1(C)C=Cc2cc(CN(C3CCCC3)S(=O)(=O)c3ccccn3)ccc2O1,Dose-dependent effect,inactive,3.8,60%,,,
CC(C)CN(Cc1cc(O)c2c(c1)C=CC(C)(C)O2)S(=O)(=O)c1ccccn1,Dose-dependent effect,inactive,1.3,43%,15 h,,
CC(C)CN(Cc1ccc2c(c1)C=CC(C)(C)O2)S(=O)(=O)c1nccn1C,Dose-dependent effect,inactive,3.1,74%,,,
CC1(C)C=Cc2cc(CN(CC3CC3)S(=O)(=O)c3ccccn3)ccc2O1,Dose-dependent effect,inactive,3.1,49%,13 h,< 1%,
COc1cc(CN(C(C)C)S(=O)(=O)c2ccccn2)cc2c1OC(C)(C)C=C2,Dose-dependent effect,inactive,,61%,15 h,< 1%,IC50 [5]: 69 µM; IC50 [6]: > 100 µM; IC50 [7]: 55 µM; IC50 [8]: > 100 µM; inhibition [9]: Dose-dependent effect; inhibition [10]: > 60%; logD at 0.25 h [11]: 1.3; IC50 [12]: 73 µM; IC50 [13]: 146 µM
CC(C)CN(Cc1cc(O)c2c(c1)C=CC(C)(C)O2)S(=O)(=O)c1ccncc1,Dose-dependent effect,inactive,1.2,59%,,< 1%,IC50 [5]: 23 µM; IC50 [6]: 30 µM; IC50 [7]: 22 µM; IC50 [8]: 40 µM; inhibition [9]: Dose-dependent effect; inhibition [10]: > 60%; IC50 [12]: 92 µM; IC50 [13]: 113 µM
CC(C)CN(Cc1ccc2c(c1)C=CC(C)(C)O2)S(=O)(=O)c1nccs1,Dose-dependent effect,inactive,4.4,78%,,,
CC1(C)C=Cc2cc(CN(C3CCC3)S(=O)(=O)c3ccccn3)ccc2O1,Dose-dependent effect,inactive,3,53%,,,
COc1ccc(S(=O)(=O)N(Cc2ccc3c(c2)C=CC(C)(C)O3)c2ccccc2)cc1OC,,inactive,3.7,28%,11 h,< 1%,solubility [14]: 9 nM; inhibition [15]: Active; solubility kinetic at 1.5 h [16]: < 15 µg/mL; solubility kinetic at 1.5 h [17]: < 15 µg/mL; solubility kinetic at 1.5 h [18]: < 15 µg/mL
CC(C)CN(Cc1ccc2c(c1)C=CC(C)(C)O2)S(=O)(=O)c1ccccn1,Dose-dependent effect,inactive,4.1,85%,,,
CC1(C)C=Cc2cc(CN(C3CC3)S(=O)(=O)c3ccccn3)ccc2O1,Dose-dependent effect,inactive,3,71%,,,
CO[C@H]1/C=C\C=C(/C)C(=O)NC2=CC(=O)C(NCCN(C)C)=C(C[C@@H](C)C[C@H](OC)[C@H](O)[C@@H](C)/C=C(\C)[C@@H]1OC(N)=O)C2=O (stereo in doubt),,Active,,,,,
CC(C)N(Cc1ccc2c(c1)C=CC(C)(C)O2)S(=O)(=O)c1ccccn1,Dose-dependent effect,inactive,,55%,20 h,< 1%,IC50 [5]: 82 µM; IC50 [6]: 134 µM; IC50 [7]: 62 µM; IC50 [8]: 93 µM; inhibition [19]: inactive; inhibition [20]: Active; inhibition [10]: 60%; logD at 0.25 h [11]: 2; solubility kinetic at 1.5 h [16]: < 15 µg/mL; solubility kinetic at 1.5 h [17]: 16 µg/mL; solubility kinetic at 1.5 h [18]: 17 µg/mL; IC50 [12]: 100 µM; IC50 [13]: 126 µM
